This is an account of results in the array DNA melting data of Ke et al. (doi:10.1101/2024.01.08.574731).

A short description of data set [1]: folding enthalpy; higher = less favourable; fluorescence melt of hairpins on a sequencing array, two-state fit. To be noted: sodium 0.088 M. In short, it runs like this:
(§1)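 Two-state fits, bootstrapped, provided melting temperature and folding enthalpy from Cy3 fluorescence normalised to pre-quench Cy3 and to control constructs. Library hairpins with annealed Cy3 and quencher oligos were imaged on a sequenced MiSeq flow cell in 50 mM Na-HEPES pH 8.0, 25 mM NaCl, at 2.5 °C intervals up to 60 °C. Four replicates were combined with inverse-variance weighting. A 9.35 °C upward shift was applied to fitted temperatures to match UV melts.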

The nature of data set [2]: melting temperature; fluorescence melt of hairpins on a sequencing array, two-state fit, raised by 9.35 °C to match UV melts. Particulars: sodium 0.088 M. In short, it runs like this: as §1

For the sequence AAATGGAAACATTT (((((....))))), in data set [1], the folding enthalpy was -9.49 kcal/mol. In addition, the Tm in data set [2] amounted to 27.2 °C.
The matching figures for AAGAGGAAACTCTT (((((....))))): -9.65 kcal/mol and 28 °C.
AAGCTGAAAAGCTT (((((....))))): the folding enthalpy in data set [1] was -21.1 kcal/mol. Also, the Tm in data set [2] came to 49.3 °C.
With AAGGAGAAATCCTT (((((....))))), in data set [1], the folding enthalpy was -8.61 kcal/mol. Besides, the Tm in data set [2] stood at 27.3 °C.
Take ACAGAGAAATCTGT (((((....))))): the folding enthalpy in data set [1] is -13.6 kcal/mol. The Tm in data set [2] was 32.7 °C.
For ACATTGAAAAATGT (((((....))))), in that order: -13.4 kcal/mol and 32.9 °C.
For ACCCGGAAACGGGT (((((....))))), in that order: -19.5 kcal/mol and 58.1 °C.
On to ACCTGGAAACAGGT (((((....))))), for which the folding enthalpy in data set [1] was -18.8 kcal/mol. Also, the Tm in data set [2] came to 51.1 °C.
Consider ACGAAGAAATTCGT (((((....))))), for which the folding enthalpy in data set [1] is -18.1 kcal/mol. Moreover, in data set [2], the Tm came to 38 °C.
The matching figures for ACTATGAAAATAGT (((((....))))): -11.8 kcal/mol and 32.2 °C.
The matching figures for ACTCTGAAAAGAGT (((((....))))): -17.4 kcal/mol and 43.4 °C.
For ACTTGGAAACAAGT (((((....))))), in that order: -17.8 kcal/mol and 38.4 °C.
With AGAACCCGAAAGGCTTCT ((((.((....)).)))), the folding enthalpy in data set [1] was -17.7 kcal/mol. For the same sequence, the Tm in data set [2] was found to be 33.6 °C.
The matching figures for AGAATCAGAAATGGTTCT ((((.((....)).)))): -26.5 kcal/mol and 30.6 °C.
AGAATCCGAAAGGCTTCT ((((.((....)).)))): the folding enthalpy in data set [1] is -27.3 kcal/mol. Further, in data set [2], the Tm was 35.6 °C.
As for AGACCGAAAGGTCT (((((....))))), in data set [1], the folding enthalpy is -21.1 kcal/mol. In addition, the Tm in data set [2] was found to be 68.6 °C.
For the sequence AGATGGAAACATCT (((((....))))), the folding enthalpy in data set [1] is -19 kcal/mol. Besides, the Tm in data set [2] is 42.1 °C.
In the case of AGCATGAAAATGCT (((((....))))), the folding enthalpy in data set [1] is -22.2 kcal/mol. For the same sequence, the Tm in data set [2] is 50 °C.
For AGCGAGAAATCGCT (((((....))))), in that order: -20.7 kcal/mol and 53.7 °C.
Regarding AGCGGGAAACCGCT (((((....))))), in data set [1], the folding enthalpy is -19.1 kcal/mol. Moreover, the Tm in data set [2] was found to be 67.1 °C.
For AGGGGGAAACCCCT (((((....))))), the folding enthalpy in data set [1] was -17.5 kcal/mol. Further, the Tm in data set [2] was 53.5 °C.
For AGGGTGAAAACCCT (((((....))))), in that order: -19.3 kcal/mol and 53.9 °C.
For AGGTTGAAAAACCT (((((....))))), in that order: -20.5 kcal/mol and 45.6 °C.
For the sequence ATAACGAAAGTTAT (((((....))))), the folding enthalpy in data set [1] is -15.2 kcal/mol. In data set [2], the Tm was 46.3 °C.
The matching figures for ATACCGAAAGGTAT (((((....))))): -20.2 kcal/mol and 52.2 °C.
The matching figures for ATACGGAAACGTAT (((((....))))): -21.8 kcal/mol and 43.5 °C.
The matching figures for ATACTGAAAAGTAT (((((....))))): -12.3 kcal/mol and 30.6 °C.
With ATCGAGAAATCGAT (((((....))))), the folding enthalpy in data set [1] is -23.9 kcal/mol. Besides, the Tm in data set [2] is 39.5 °C.
The matching figures for ATGAGGAAACTCAT (((((....))))): -17.6 kcal/mol and 39.6 °C.
The matching figures for ATGATGAAAATCAT (((((....))))): -15.2 kcal/mol and 39.5 °C.
In the case of ATGTTGAAAAACAT (((((....))))), the folding enthalpy in data set [1] was -13 kcal/mol. The Tm in data set [2] amounted to 37 °C.
The matching figures for CAAAGGAAACTTTG (((((....))))): -16.2 kcal/mol and 35 °C.
On to CACATGAAAATGTG (((((....))))), for which the folding enthalpy in data set [1] was -27.3 kcal/mol. Besides, in data set [2], the Tm was determined as 47.9 °C.
For CACCAGAAATGGTG (((((....))))), in that order: -23.4 kcal/mol and 50 °C.
In the case of CACTCGAAAGAGTG (((((....))))), the folding enthalpy in data set [1] is -24.4 kcal/mol. In addition, the Tm in data set [2] came out at 59.9 °C.
For CAGACGAAAGTCTG (((((....))))), in that order: -24.4 kcal/mol and 61.9 °C.
For the sequence CATAGGAAACTATG (((((....))))), the folding enthalpy in data set [1] is -14.3 kcal/mol. In data set [2], the Tm worked out at 38.4 °C.
Take CCAAAGAAATTTGG (((((....))))): the folding enthalpy in data set [1] was -8.79 kcal/mol. Further, the Tm in data set [2] was 30.9 °C.
Consider CCAAGGAAACTTGG (((((....))))), for which the folding enthalpy in data set [1] was -20.3 kcal/mol. Besides, in data set [2], the Tm came to 46 °C.
For CCAGTGAAAACTGG (((((....))))), in that order: -19.8 kcal/mol and 50.8 °C.
Regarding CCATGGAAACATGG (((((....))))), the folding enthalpy in data set [1] is -23.2 kcal/mol. In data set [2], the Tm came out at 49.6 °C.
In the case of CCCTGGAAACAGGG (((((....))))), in data set [1], the folding enthalpy is -20 kcal/mol. For the same sequence, in data set [2], the Tm came to 56.9 °C.
As to CCTTGGAAACAAGG (((((....))))), in data set [1], the folding enthalpy is -15.7 kcal/mol. Moreover, the Tm in data set [2] stood at 47.2 °C.
For the sequence CGAAAACGGAAACGTTCG (((..(((....)))))), the folding enthalpy in data set [1] is -19.8 kcal/mol. For the same sequence, in data set [2], the Tm came to 37 °C.
For CGAAACCGGAAACGGTCG (((..(((....)))))), in that order: -14.9 kcal/mol and 43.8 °C.
Regarding CGAAACGGAAACGTATCG (((.(((....))).))), the folding enthalpy in data set [1] was -30.8 kcal/mol. Besides, the Tm in data set [2] came out at 42.6 °C.
Turning to CGAACCCGGAAACGGTCG (((..(((....)))))), the folding enthalpy in data set [1] was -13 kcal/mol. Moreover, the Tm in data set [2] came out at 36.7 °C.
For CGAACGCGGAAACGCTCG (((..(((....)))))), in that order: -17.2 kcal/mol and 40.5 °C.
The matching figures for CGAACGGAAACGTAATCG ((((((....)))..))): -8.82 kcal/mol and 24.5 °C.
In the case of CGAAGACGGAAACGTTCG (((..(((....)))))), the folding enthalpy in data set [1] is -13.8 kcal/mol. The Tm in data set [2] was 39 °C.
Take CGAATACGGAAACGTTCG (((..(((....)))))): the folding enthalpy in data set [1] was -24.9 kcal/mol. For the same sequence, the Tm in data set [2] came to 34 °C.
Consider CGACACGGAAACGTCTCG (((.(((....))).))), for which the folding enthalpy in data set [1] is -26.8 kcal/mol. Further, in data set [2], the Tm was 35.9 °C.
Consider CGACAGCGGAAACGCTCG (((..(((....)))))), for which, in data set [1], the folding enthalpy was -12.9 kcal/mol. For the same sequence, the Tm in data set [2] stood at 40.3 °C.
With CGACATCGGAAACGATCG (((..(((....)))))), the folding enthalpy in data set [1] is -12.7 kcal/mol. For the same sequence, the Tm in data set [2] worked out at 34 °C.
Turning to CGACCACGGAAACGTTCG (((..(((....)))))), the folding enthalpy in data set [1] is -12.3 kcal/mol. For the same sequence, the Tm in data set [2] turned out to be 30.5 °C.
Take CGACCGCGGAAACGCTCG (((..(((....)))))): the folding enthalpy in data set [1] is -11.2 kcal/mol. Also, in data set [2], the Tm was found to be 34 °C.
For CGACCGGAAACGGTCTCG ((((((....)))..))), in that order: -8.29 kcal/mol and 38 °C.
The matching figures for CGACGCGGAAACGCCTCG (((.(((....))).))): -23.9 kcal/mol and 41.5 °C.
The matching figures for CGACTCGGAAACGATTCG (((.(((....))).))): -41 kcal/mol and 42.5 °C.
Consider CGACTGAAAAGTCG (((((....))))), for which the folding enthalpy in data set [1] is -26.5 kcal/mol. The Tm in data set [2] came out at 58.5 °C.
For the sequence CGACTGCGGAAACGCTCG (((..(((....)))))), the folding enthalpy in data set [1] was -12.5 kcal/mol. Besides, in data set [2], the Tm was determined as 32.7 °C.
With CGAGCGGAAACGCACTCG ((((((....)))..))), the folding enthalpy in data set [1] is -15.8 kcal/mol. The Tm in data set [2] came to 37.6 °C.
For CGAGCGGAAACGCGTTCG ((((((....)))..))), in that order: -12.6 kcal/mol and 49.9 °C.
For CGAGTACGGAAACGTTCG (((..(((....)))))), in that order: -20.4 kcal/mol and 36.6 °C.
For CGAGTCGGAAACGATTCG (((.(((....))).))), in that order: -47.2 kcal/mol and 50.4 °C.
In the case of CGAGTGAAAACTCG (((((....))))), in data set [1], the folding enthalpy is -24.6 kcal/mol. For the same sequence, the Tm in data set [2] was found to be 54.6 °C.
CGATCCCGGAAACGGTCG (((..(((....)))))): the folding enthalpy in data set [1] was -19.9 kcal/mol. The Tm in data set [2] turned out to be 30.7 °C.
For CGATCCGGAAACGGGTCG (((.(((....))).))), in that order: -38.8 kcal/mol and 57.2 °C.
The matching figures for CGATCGAAAGATCG (((((....))))): -30.4 kcal/mol and 59.9 °C.
As for CGATCGGAAACGAAGTCG ((((((....)))..))), the folding enthalpy in data set [1] was -11.7 kcal/mol. Also, the Tm in data set [2] came out at 25.6 °C.
For CGATCGGAAACGACATCG ((((((....)))..))), in that order: -24 kcal/mol and 32 °C.
For CGATCGGAAACGACTCG ((((((....))).))), in that order: -31 kcal/mol and 40.7 °C.
Take CGATCGGAAACGAGCTCG ((((((....)))..))): the folding enthalpy in data set [1] was -11.5 kcal/mol. In data set [2], the Tm came to 29.8 °C.
On to CGATCGGAAACGATGTCG ((((((....)))..))), for which the folding enthalpy in data set [1] is -13.6 kcal/mol. In addition, the Tm in data set [2] was 39.5 °C.
For CGATGCCGGAAACGGTCG (((..(((....)))))), in that order: -10 kcal/mol and 32.7 °C.
The matching figures for CGATTCGGAAACGAGTCG (((.(((....))).))): -43.6 kcal/mol and 50.8 °C.
